Results as given in ChEMBL document CHEMBL1157420, “2-phenyl-4-piperazinylbenzimidazoles: orally active inhibitors of the gonadotropin releasing hormone (GnRH) receptor” (Bioorg Med Chem, 2008).
The source made the active and inactive calls. The rule behind the calls is not given here.

What was measured:
[1] = molecular target: T1, Gonadotropin-releasing hormone receptor (Rattus norvegicus, UniProt P30969); assay: Antagonist activity at […] GnRH receptor in CO2 asphyxiated rat primary pituitary cells assessed as reduction in (D-Trp6)LHRH-induced LH release; type: functional, cell-based, Pituitary gland cell
T1 sequence (P30969 whole entry): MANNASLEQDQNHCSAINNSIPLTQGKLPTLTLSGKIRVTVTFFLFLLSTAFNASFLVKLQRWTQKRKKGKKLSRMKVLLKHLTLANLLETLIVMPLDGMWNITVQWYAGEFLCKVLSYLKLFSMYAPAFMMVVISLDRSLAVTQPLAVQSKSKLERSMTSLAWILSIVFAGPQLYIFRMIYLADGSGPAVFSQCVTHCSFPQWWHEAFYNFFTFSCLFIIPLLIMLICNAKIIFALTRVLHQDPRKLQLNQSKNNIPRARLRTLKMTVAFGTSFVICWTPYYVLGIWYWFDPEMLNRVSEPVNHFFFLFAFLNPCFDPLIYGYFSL
Procedure, shortened: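 Anterior pituitaries from adult rats were minced, dissociated and plated at 30,000 cells/well in DMEM with 25 mM Hepes and 10% FBS, then cultured 72 h at 37 °C, 5% CO2. After washing, cells were treated 3 h in 0.1% BSA medium with an antagonist dose response plus an ED50 concentration of D-Trp6-LHRH. LH in medium measured by RIA; cell toxicity checked by CellTiter-Glo.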

[2] = molecular target: T1, Gonadotropin-releasing hormone receptor; assay: Displacement of [125I]-(D-Trp6)LHRH from rat recombinant GnRH receptor
Procedure, shortened: (§1)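 Membranes from recombinant cells expressing human or rat GnRH receptor, made in 25 mM Tris-Cl pH 7.4 with 0.1% sodium azide and 0.1% BSA. 50 μg protein incubated with about 50,000 cpm 125I-(D-Trp6)-LHRH for 2 h at 4 °C, with increasing unlabeled competitor. Filtered on BSA-presoaked glass-fiber filters, washed twice, counted by gamma counter. Percent inhibition and IC50 derived.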

[3] = molecular target: 5-hydroxytryptamine receptor 2A (Homo sapiens, UniProt P28223); assay: Binding affinity to 5HT2A receptor
[4] = Half life in rat plasma at 1.0 mg/kg, iv; type: ADME, organism-based; set-up: dose 1 mg/kg, route intravenous
[5] = Half life in rat plasma at 20 mg/kg, po; type: ADME, organism-based; set-up: dose 20 mg/kg, route oral
[6] = Tmax in rat at 20 mg/kg, po; type: ADME, organism-based; set-up: dose 20 mg/kg, route oral; conditions: in vivo
[7] = Cmax in rat at 20 mg/kg, po; type: ADME, organism-based; set-up: dose 20 mg/kg, route oral; conditions: in vivo
[8] = molecular target: T2, Gonadotropin-releasing hormone receptor (Homo sapiens, UniProt P30968); assay: Antagonist activity at human recombinant GnRH receptor assessed as reduction in (D-Trp6)LHRH-induced myo-(1,2)-[3H]inositol production; type: functional
T2 sequence (P30968 whole entry): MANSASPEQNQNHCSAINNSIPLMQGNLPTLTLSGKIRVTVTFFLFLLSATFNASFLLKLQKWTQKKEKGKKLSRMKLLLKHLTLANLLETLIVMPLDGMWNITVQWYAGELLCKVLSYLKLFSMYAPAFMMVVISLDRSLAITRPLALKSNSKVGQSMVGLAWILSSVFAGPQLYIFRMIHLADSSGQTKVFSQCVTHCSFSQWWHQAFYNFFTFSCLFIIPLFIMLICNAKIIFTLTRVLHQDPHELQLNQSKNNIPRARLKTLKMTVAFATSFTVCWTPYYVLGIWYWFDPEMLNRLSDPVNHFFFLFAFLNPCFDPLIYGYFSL
Procedure, shortened: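 Recombinant cells expressing human GnRH receptor, pre-labeled with myo-(1,2)-3H-inositol, incubated 1 h in medium with lithium chloride and D-Trp6-LHRH, with or without antagonist. Cells then lysed and labeled inositol phosphates separated from inositol by […] and counted. Run in triplicate, repeated in three independent experiments; IC50 derived.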

[9] = Volume of distribution at steady state in rat at 1.0 mg/kg, iv; type: ADME, organism-based; set-up: dose 1 mg/kg, route intravenous; conditions: in vivo, read-out: Vdss
Rattus norvegicus = assay: Activity in orchidectomized castrated Sprague-Dawley rat assessed as reduction in LH level at 30 mg/kg, po after 24 hrs; type: functional, organism-based; set-up: dose 30 mg/kg; conditions: in the assay text read “after 1 to 6 hrs” for “after 24 hrs”
Procedure, shortened: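 Male Sprague–Dawley rats ten days post-castration, jugular-catheterized; basal blood drawn, then vehicle (2% Tween 80/0.04 N HCl) or antagonist given orally. Blood sampled at regular intervals, plasma LH measured by ELISA. Figure legend gives PEG 400 as vehicle, nine animals per group, t = 0 levels set to 100.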

[10] = AUC (0 to infinity) in rat at 1.0 mg/kg, iv; type: ADME, organism-based; set-up: time infinity, dose 1 mg/kg, route intravenous; conditions: plasma
[11] = molecular target: T2, Gonadotropin-releasing hormone receptor; assay: Displacement of [125I]-(D-Trp6)LHRH from human recombinant GnRH receptor; procedure, shortened: as §1
[12] = Plasma clearance in rat at 1.0 mg/kg, iv; type: ADME, organism-based; set-up: dose 1 mg/kg, route intravenous
[13] = AUC (0 to infinity) in rat at 20 mg/kg, po; type: ADME, organism-based; set-up: time infinity, dose 20 mg/kg, route oral; conditions: plasma
[14] = Bioavailability in rat at 20 mg/kg, po; type: ADME, organism-based; conditions: in vivo

Sequence of 5-hydroxytryptamine receptor 2A (P28223 whole entry): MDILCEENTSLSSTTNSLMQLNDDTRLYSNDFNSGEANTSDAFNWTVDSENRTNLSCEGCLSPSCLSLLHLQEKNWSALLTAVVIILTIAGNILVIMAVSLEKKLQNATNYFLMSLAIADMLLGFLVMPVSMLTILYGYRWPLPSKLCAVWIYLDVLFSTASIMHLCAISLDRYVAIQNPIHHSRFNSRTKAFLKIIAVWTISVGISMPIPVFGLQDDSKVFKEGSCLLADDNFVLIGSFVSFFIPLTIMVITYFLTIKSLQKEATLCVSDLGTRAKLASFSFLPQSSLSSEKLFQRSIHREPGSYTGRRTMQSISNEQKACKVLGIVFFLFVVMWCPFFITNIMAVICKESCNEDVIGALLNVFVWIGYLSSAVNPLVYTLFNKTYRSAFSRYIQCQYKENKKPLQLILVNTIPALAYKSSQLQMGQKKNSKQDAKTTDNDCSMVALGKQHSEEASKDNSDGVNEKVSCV

IC50 [1]: 0.059 µM | IC50 [2]: 0.032 µM | Ki [3]: 0.23 µM | half-life [4]: 1.1 h | half-life [5]: 3.1 h | Tmax [6]: 0.67 h | Cmax [7]: 0.48 µg/mL | IC50 [8]: 0.004 µM | Vd [9]: 4.8 L/kg | AUC(0-inf) [10]: 0.19 µg·h/mL | IC50 [11]: 0.011 µM | clearance [12]: 5.7 L/h/kg | AUC(0-inf) [13]: 2.72 µg·h/mL | bioavailability [14]: 74%
Structure (SMILES): CCn1cc(CN2CCN(c3cccc4[nH]c(-c5ccc(C(C)(C)C)cc5)nc34)CC2)c(=O)[nH]c1=O
Activity (Rattus norvegicus): Active
